PfGluPho inh – PfG6PD (Plasmodium falciparum) enzyme inhibition. AID 504690. hit rate 0.78% among 350,000. PfGluPho enzyme, NADPH resazurin-diaphorase fluorescence. inhibition, % at 20 µM;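 active means inhibition reaching at least a set limit at 20 µM in the primary screen, cut at about 59% in these data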
G6PDH counter – counter-screen for G6PDH assay hits: L. mesenteroides G6PDH inhibition; Purified L. mesenteroides G6PDH, diaphorase/resazurin coupled fluorescence, 45 min; inhibition, % at 5 µM; hit rate 0.12% among 200,000
Diaphorase act – diaphorase activation or chemical reduction counter-screen. Diaphorase/resazurin coupled assay, resorufin fluorescence, 16 min; hits give high values; 1 = vehicle wells, 0 = NADH-free wells. activation factor at 20 µM. hit rate 0.005% among 190,000. AID 1229;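 active means diaphorase activity raised at least twofold by the compound at 20 µM; inactive means activation factor below 2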
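Test system: Clostridium kluyveri diaphorase, purified enzyme; input: enzyme 0.07 U/mL final; buffer or medium: 50 mM HEPES pH 7.4 with 4.542 mM MgCl2, 0.005% Tween 20; also added: 0.114 mM NADH and 0.1 mM resazurin, final amounts; schedule: 16 min enzyme reaction, ambient temperature; technique: fluorescence of resorufin, 544 nm excitation, 590 nm emission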
Lmaj promast – inhibitors of Leishmania major promastigote growth; hit rate 9% among 200,000; inhibition, % at 10 µM; Leishmania major promastigotes, resazurin fluorescence viability;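 further: promastigotes grown with compound for 44 hours at 28 °C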
Redox H2O2 prof – compounds producing H2O2 with reducing agent – biochemical, NIH compound library profiling, artefact control for MLSCN library redox annotation, primary screen; DTT-dependent redox cycling H2O2, phenol red/HRP absorbance; 100% = 100 µM peroxide control, 0% = buffer; activation, % at 10 µM; hit rate 0.03% among 200,000; AID 878;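 active means activation of at least 50% relative to the plate's high and low controls in the primary single-dose screen; inactive means activation below 50%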;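 further: compound incubated with DTT at 0.8 mM final as the reducing agent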
Diaph inh CS – diaphorase inhibition or chemical oxidation counter-screen; diaphorase resazurin-to-resorufin fluorescence, NADH, 16 min; bacterial (C. kluyveri) enzyme, not human; hit rate 0.69% among 190,000; inhibition, % at 20 µM;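 active means primary screen inhibition at 20 µM above a set limit, cut at about 50% in these data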
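Test system: diaphorase enzyme from Clostridium kluyveri; amount: diaphorase at 0.14 U/mL in enzyme working solution; detection: fluorescence of resorufin formed from resazurin, Ex 544/Em 590 nm; times: reaction incubation of 16 min at room temperature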
Of the large screens only hits and unclear results are named; the others gave an inactive call. Shown is part of a subset that was picked to be rich in hits. Unless noted, no stated cut-off is given here; in the data, active means inhibition above about 50%; inactive means the rest.

Cc1cc(C)n(-c2cc(N3CCN(S(=O)(=O)c4ccc5ccccc5c4)CC3)ccc2[N+](=O)[O-])n1	Lmaj promast 59
O=C(Nc1cccc(S(=O)(=O)Nc2ccc(Cl)cc2)c1)c1ccc(Cl)nc1	none
O=C(O)CNC(=O)CC1S/C(=N/N=C2/NC(=O)CS2)NC1=O (stereo not drawn)	none
CC(=O)OCCC(NS(=O)(=O)OCC(Cl)(Cl)Cl)c1ccccc1 (stereo not drawn)	none (no result: G6PDH counter, Diaphorase act, Lmaj promast, Redox H2O2 prof, Diaph inh CS)
COc1cccc(/C=N/n2c(C)nc3ccccc32)c1OC	none
CC1Cc2ccccc2N1C(=O)c1ccc(F)c(S(=O)(=O)N2CCOCC2)c1 (stereo not drawn)	none (no result: G6PDH counter, Diaphorase act, Lmaj promast, Redox H2O2 prof, Diaph inh CS)
Cc1ccc(-c2csc(NC(=O)C3CCN(S(=O)(=O)c4cccs4)CC3)n2)cc1	Lmaj promast 76.0
O=[N+]([O-])c1ccc(/C=N/Nc2ncccc2[N+](=O)[O-])s1	none (no result: G6PDH counter, Diaphorase act, Lmaj promast, Redox H2O2 prof, Diaph inh CS)
NS(=O)(=O)c1ccc(NC(=O)c2cc(Cl)sc2Cl)cc1	none (no result: G6PDH counter, Diaphorase act, Lmaj promast, Redox H2O2 prof, Diaph inh CS)
O=C(c1ccc2c(=O)n3c(nc2c1)CCCCC3)N1CCc2ccccc21	none (no result: G6PDH counter, Diaphorase act, Lmaj promast, Redox H2O2 prof, Diaph inh CS)
NC(=O)c1sc2nc(-c3ccco3)ccc2c1N	none
Cc1cc(N)ccc1-n1c(C)ccc1C	PfGluPho inh 59
CCCN1C(=O)C2(SC(NC(C)=O)=NN2C(C)=O)c2cc(C)cc(C)c21 (stereo not drawn)	none (no result: G6PDH counter, Diaphorase act, Lmaj promast, Redox H2O2 prof, Diaph inh CS)
CSc1ncc(CN2CCCC(C(=O)c3ccc(C(C)(C)C)cc3)C2)cn1 (stereo not drawn)	Lmaj promast 88.5 (no result: Diaphorase act, Diaph inh CS)
Cc1nc2ccccc2n1/N=C/c1ccc([N+](=O)[O-])o1	Lmaj promast 101 (no result: G6PDH counter, Diaphorase act, Diaph inh CS)
Clc1ccc(CNc2ccc3nnc(-c4ccccc4)n3n2)cc1	none
CCOCCCn1c(SC(C(=O)Nc2cc(C)ccc2C)c2ccccc2)nnc1-c1ccc(Cl)cc1 (stereo not drawn)	Lmaj promast 60.7
Cn1nc([N+](=O)[O-])nc1Oc1ccccc1F	none
COc1ccc(C2C(C#N)=C(N)Oc3n[nH]c(C)c32)cc1CSc1ccccn1 (stereo not drawn)	Lmaj promast 98
O=C(Cc1ccccc1)NNc1ccc2ccccc2c1	Lmaj promast 96
O=C(Nc1ccc(O)cc1)c1ccc2c(c1)C(=O)N(Cc1ccco1)C2=O	Lmaj promast 61
CCOc1ccccc1Nc1nc(-c2sc(NC(=O)c3ccccc3)nc2C)cs1	Lmaj promast 100 (no result: PfGluPho inh)
COc1cc(CNCCCN2CCOCC2)c(Br)cc1OCC(=O)Nc1ccccc1C	Lmaj promast 57
CCCCC(CC)C(=O)N1CCN(C(=O)c2ccco2)CC1 (stereo not drawn)	none
CC(=O)Nc1ccc(S(=O)(=O)N(C)CC(=O)OCC(=O)N2CCCC2=O)cc1	none (no result: G6PDH counter, Diaphorase act, Lmaj promast, Redox H2O2 prof, Diaph inh CS)
CNC(=O)/C(C#N)=C/c1c(N(Cc2ccccc2)Cc2ccccc2)nc2c(C)cccn2c1=O	Lmaj promast 72
O=C(c1ccccc1F)N1CCN(C2CCC(c3ccccc3)CC2)CC1 (stereo not drawn)	Lmaj promast 97 (no result: Diaphorase act, Diaph inh CS)
CCN(CC)S(=O)(=O)c1cccc(C(=O)N/N=C(\C)c2ccc(O)cc2O)c1	Lmaj promast 68
COc1ccccc1NC(=S)NCCN1CCOCC1	none
COCC(=O)OCC(=O)Nc1cc(C)c(C)cc1[N+](=O)[O-]	Lmaj promast 55
O=C1C=CC(=O)N1c1cccc(-c2ccccc2)c1	PfGluPho inh 98 (no result: G6PDH counter, Diaphorase act, Lmaj promast, Redox H2O2 prof, Diaph inh CS)
Nc1nc2c(s1)CCc1c-2cnn1-c1ccccc1	PfGluPho inh 98, G6PDH counter 62, Diaph inh CS 66
O=C(NNc1c2ccccc2nc2ccccc12)c1ccc(O)cc1	Lmaj promast 70.8
COc1ccc(S(=O)(=O)N2CCCCC2)cc1NC(=O)c1ccc([N+](=O)[O-])o1	Lmaj promast 90
OCC(CO)(CO)N=Cc1c(O)ccc2ccccc12	Lmaj promast 96.8, Diaph inh CS 57.3
COc1ccccc1OCC(=O)NC1CCCCCCC1	none (no result: G6PDH counter, Diaphorase act, Lmaj promast, Redox H2O2 prof, Diaph inh CS)
CCc1ccc(-c2nc(CN3CCC(C(=O)N4CCN(c5ccccn5)CC4)CC3)c(C)o2)cc1	Lmaj promast 84
O=C(Nc1nccs1)C1CCN(S(=O)(=O)c2cccs2)CC1	none
CC(Sc1nncn1C)C(=O)Nc1ccc(N2CCCCC2)cc1 (stereo not drawn)	none (no result: G6PDH counter, Diaphorase act, Lmaj promast, Redox H2O2 prof, Diaph inh CS)
Nc1cccc(CP(=O)(c2ccccc2)c2ccccc2)c1	none (no result: G6PDH counter, Diaphorase act, Lmaj promast, Redox H2O2 prof, Diaph inh CS)
Cc1cc(C(=O)CCl)c(C)n1-c1ccon1	Lmaj promast 97
CCOC(=O)Cc1csc(NC(=O)/C=C/c2ccc(OC)cc2)n1	none
CC(C)COc1ccc(Cc2cnc(N)nc2N)cc1	Lmaj promast 72
CC(Oc1ccc(Cl)cc1Cl)C(=O)Nc1ccc(N2CCN(C)CC2)cc1 (stereo not drawn)	Lmaj promast 100.3
CCN(c1ccccc1)S(=O)(=O)c1ccc(Oc2ccc(-n3ccnc3)cc2)nc1	Lmaj promast 76 (no result: G6PDH counter, Diaphorase act, Diaph inh CS)
O=C(Oc1ccccc1/C=C\C(=O)c1cc2ccccc2o1)c1cccc(F)c1	Lmaj promast 79
CC1(C)CC(O)(CNCc2ccc3c(c2)OCO3)CCO1 (stereo not drawn)	Lmaj promast 75
COCCCn1c(=S)[nH]c2c(sc3ccccc32)c1=O	Diaph inh CS 64.0
CC1CCc2c(sc3nc(CN4CCOCC4)nc(NS(=O)(=O)c4cccc([N+](=O)[O-])c4)c23)C1 (stereo not drawn)	none
O=C(Cn1cnc([N+](=O)[O-])n1)N/N=C/c1ccccc1O	Lmaj promast 99.6
Cc1cccc2cc(CN(CCN(C)C)C(=S)Nc3ccccc3)c(=O)[nH]c12	Lmaj promast 78.5
CCOC(=O)c1sc2nc(CN3CCCCC3)nc(Cl)c2c1C	none
CCc1ccc2c(c1)C1(NN=C(c3cccc4ccccc34)S1)C(=O)N2 (stereo not drawn)	Lmaj promast 99 (no result: PfGluPho inh)
CC(C)CC(C(=O)NC1CCCCC1)N(Cc1cccs1)C(=O)c1snc(C(N)=O)c1N (stereo not drawn)	none
COC(=O)c1cc(S(=O)(=O)n2nc(C)c(Br)c2C)c(Cl)cc1Cl	Lmaj promast 89.3
CC1CCCC/C1=N\Nc1ccc(S(N)(=O)=O)cc1[N+](=O)[O-] (stereo not drawn)	none
Cc1occc1-c1nnc(-c2cc([N+](=O)[O-])cc([N+](=O)[O-])c2)o1	Lmaj promast 82
Cc1cc(SCC(=O)N/N=C/c2ccccc2C(=O)O)c(C)cc1Br	none (no result: G6PDH counter, Diaphorase act, Lmaj promast, Redox H2O2 prof, Diaph inh CS)

Screens as filed in PubChem BioAssay.
